Screening data from PubChem BioAssay.
MrgX1 allo act: allosterically activates human MrgX1 receptor signaling; Q96LB2; MrgX1-HEK293, Fluo-4 calcium flux, FDSS; stronger effect = higher value; B-score at 10 µM; hit rate 0.63% among 310,000;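 active means plate-corrected calcium response at least 3 library SD above typical, normal starting fluorescence, not activating the receptor alone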;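 further: compound read alongside a low EC10 to EC30 dose of BAM8-22 agonist; peak minus trough fluorescence over baseline measured at the second addition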
Target sequence (Q96LB2 whole entry, looked up): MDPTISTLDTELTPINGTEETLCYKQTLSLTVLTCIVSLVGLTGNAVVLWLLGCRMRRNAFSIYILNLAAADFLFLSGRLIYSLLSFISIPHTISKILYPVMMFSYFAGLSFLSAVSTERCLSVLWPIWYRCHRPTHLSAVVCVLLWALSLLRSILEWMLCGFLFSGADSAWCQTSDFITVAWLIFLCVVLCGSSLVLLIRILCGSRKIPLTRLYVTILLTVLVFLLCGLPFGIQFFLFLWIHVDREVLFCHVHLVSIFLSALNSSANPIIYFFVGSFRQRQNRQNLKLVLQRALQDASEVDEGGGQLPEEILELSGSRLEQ
MrgX1 antagonist: blocks BAM8-22 activation of human MrgX1 receptor. Q96LB2. MRGX1-HEK293 calcium flux, Fluo-4, BAM8-22 antagonism; stronger effect = lower value. B-score at 10 µM. AID 588676. hit rate 1.3% among 310,000;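 active means calcium-response B-score plate-corrected more than 3 library SD below zero, starting fluorescence within 5 deviations, no agonist response on first addition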;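 further: peak minus trough fluorescence over baseline after final BAM8-22 challenge near maximal dose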
RGS4 block: inhibitors of human RGS4; hit rate 0.45% among 310,000; AID 463165; HEK293 M3R/RGS4 inducible, Fluo-4 calcium flux; stronger effect = higher value; triggered by carbachol at its EC20; B-score at 10 µM; P49798;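 active means B-score, a plate-corrected calcium signal, over three deviations above library mean, with baseline fluorescence within five deviations of library mean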;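 further: RGS4 expression induced by doxycycline in cells with stable M3 receptor; B-score is computed from the integrated fluorescence ratio over baseline after carbachol; higher B-score means a larger calcium signal and so more RGS4 inhibition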
Target sequence (P49798 whole entry, looked up): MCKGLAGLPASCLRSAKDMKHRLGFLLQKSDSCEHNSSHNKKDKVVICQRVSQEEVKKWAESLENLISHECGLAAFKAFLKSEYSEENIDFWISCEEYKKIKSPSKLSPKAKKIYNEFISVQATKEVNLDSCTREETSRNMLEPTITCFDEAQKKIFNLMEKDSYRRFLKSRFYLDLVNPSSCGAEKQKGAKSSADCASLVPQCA
RGS4 act: potentiators or activators of RGS4; HEK293 M3R/inducible RGS4, carbachol calcium flux Fluo4; stronger effect = lower value; B-score at 10 µM; AID 463111; hit rate 0.92% among 310,000;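 active means B-score of the integrated calcium signal more than 4 SD below the library mean, with starting fluorescence not abnormally high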;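 further: negative B-score means reduced calcium response which marks RGS4 activation or potentiation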
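test system = HEK293 cells with stable M3R and inducible RGS4 | schedule = recording 10 s baseline at 1 Hz, 100 s post-agonist | technique = Fluo4-AM (2 µM) calcium-flux fluorescence, kinetic read | measure = Agonist-evoked peak-minus-minimum fluorescence over baseline, integrated ratio, B score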
MrgX1 agonist: human MrgX1 receptor agonism, primary screen | Q96LB2 | MrgX1-HEK293 cells, Fluo-4 calcium fluorescence, agonist mode; stronger effect = higher value | B-score at 10 µM | hit rate 0.44% among 310,000 | AID 588627;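 active means calcium response B-score plate-corrected fluorescence ratio at least 3 library SD, with starting fluorescence B-score inside 5 SD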
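times = overnight plating, then 30 min 37 °C plus 30 min room-temperature dye loading | assay system = stable human MrgX1 HEK293 cell line | input = fifteen thousand cells per well | signal = kinetic calcium dye fluorescence, Fluo-4 NW | dosing = compound delivered in addition one of three | read-out = B-scored fluorescence response ratio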
MrgX1 ag confirm: reconfirmed activator of human MrgX1 receptor signaling; shares compounds with MrgX1 agonist; MrgX1-HEK293, Fluo-4 calcium fluorescence, FDSS; activation, % at 10 µM; hit rate 78% among 600; AID 602412;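 active means calcium signal rise, corrected for plate position, at least 3 library SD high, with starting brightness within 5 such deviations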; further: reference of the scale not given here
HEK293 Ca flux: MrgX1 antagonist counter-screen hit in parental HEK293 cells. shares compounds with MrgX1 antagonist. Fluo-4 calcium fluorescence, FDSS. fluorescence ratio F(max-min)/F0 at 10 µM. hit rate 2% among 4,000;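 active means duplicate-averaged calcium fluorescence ratio at least three times the standard deviation of buffer wells, a nonspecific response in parental cells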
HEK293 Ca counter: activity in parental HEK293 cells without MrgX1; shares compounds with MrgX1 antagonist; parental HEK293 calcium flux, Fluo-4 fluorescence ratio; stronger effect = higher value; hit rate 0.4% among 4,000; fluorescence ratio F(max-min)/F0 at 10 µM;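 active means calcium fluorescence ratio, averaged over duplicates, at least 3 SD of the buffer-well ratio, meaning a nonspecific response in receptor-free cells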;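 further: untransfected parental HEK293 lacking MrgX1 used as counterscreen for MrgX1 allosteric activators; fluorescence change taken during the second addition on a kinetic imager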
HEK293 Ca cntr2: activity in parental HEK293 cells lacking MrgX1 receptor; shares compounds with MrgX1 antagonist; fluorescence ratio F(max-min)/F0 at 10 µM; Fluo-4 calcium fluorescence (FDSS); stronger effect = higher value; hit rate 8.7% among 4,000;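 active means calcium fluorescence ratio at least three times the spread of buffer wells, meaning a non-specific response in parental cells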
Of the large screens only hits and unclear results are named; the others gave an inactive call (follow-up assays come after a bar, where shown). Only some compounds are listed: those with a hit (about 3.5% of all), similar ones and a draw of the others.

Cc1ccc[n+](CC(=O)c2ccc(Cl)cc2)c1	none
OCCn1nc(-c2ccccc2)cc1-c1ccccc1	MrgX1 agonist 31.6 | MrgX1 ag confirm inactive | HEK293 Ca flux inactive | HEK293 Ca counter inactive | HEK293 Ca cntr2 inactive
O=C1Nc2cc(C(=O)N3CCOCC3)ccc2S/C1=C\c1ccccc1	none
CN(C)c1ccc(/C=C/c2nc3ccccc3c(=O)[nH]2)cc1	RGS4 act -7.05, MrgX1 agonist 26.7 | MrgX1 ag confirm inactive | HEK293 Ca flux inactive | HEK293 Ca counter inactive | HEK293 Ca cntr2 55.2
COc1ccc(C2C(C#N)=C(N)Oc3cccc(O)c32)cc1 (centres undefined)	MrgX1 agonist 28.4 | MrgX1 ag confirm inactive | HEK293 Ca flux inactive | HEK293 Ca counter inactive | HEK293 Ca cntr2 inactive
CCC(=O)Nc1cc(C(F)(F)F)ccc1N1CCOCC1	none
Cc1cc(OC(=O)c2ccccc2)n(CCC#N)n1	MrgX1 agonist 37.8 | MrgX1 ag confirm 194.5% | HEK293 Ca flux inactive | HEK293 Ca counter inactive | HEK293 Ca cntr2 inactive
CN(C)c1ccc(/C=C(/C(=O)c2ccc(Cl)cc2Cl)n2cncn2)cc1	MrgX1 agonist 76.9 | MrgX1 ag confirm inactive | HEK293 Ca flux 0.328 | HEK293 Ca counter inactive | HEK293 Ca cntr2 inactive
CN(C)S(=O)(=O)Nc1cccc(Br)c1	none
COc1ccc(OCC(=O)NNC(=S)NC(=O)C2CC2)cc1	none
COc1ccc(Cc2nnc(NC(=O)c3ccccc3[N+](=O)[O-])s2)cc1	none
CCN(CC)c1ncnc2c1[nH]c1ccccc12	MrgX1 agonist 28.1 | MrgX1 ag confirm 124.8% | HEK293 Ca flux inactive | HEK293 Ca counter inactive | HEK293 Ca cntr2 inactive
CC1CCc2sc(NC(=O)C3CC(Cl)=CCC3C(=O)O)c(C#N)c2C1 (centres undefined)	MrgX1 agonist 28.5 | MrgX1 ag confirm inactive | HEK293 Ca flux inactive | HEK293 Ca counter inactive | HEK293 Ca cntr2 inactive
CC(O)(C#CCN1CCCC1)c1ccccc1 (centres undefined)	none
Cn1c(=O)cc(C(=O)N/N=C/c2ccc(Cl)cc2)[nH]c1=O	none
CCOc1ccccc1/C=C(\C#N)C(=O)NC1CC1	none
CC(C)N1CCc2c(sc(NC(=O)c3ccc(C(=O)c4ccccc4)cc3)c2C(N)=O)C1	MrgX1 agonist 35.5 | MrgX1 ag confirm inactive | HEK293 Ca flux inactive | HEK293 Ca counter inactive | HEK293 Ca cntr2 inactive
CC1(c2ccc(OC(F)F)cc2)NC(=O)N(CC(=O)Nc2cccnc2Cl)C1=O (centres undefined)	MrgX1 agonist 33.4 | MrgX1 ag confirm 136.8% | HEK293 Ca flux inactive | HEK293 Ca counter inactive | HEK293 Ca cntr2 47
COc1ccc(-n2c(O)c(/C=N/NS(=O)(=O)c3ccc(C)cc3)c3ccccc3c2=O)cc1OC	RGS4 act -6.96, MrgX1 agonist 86 | MrgX1 ag confirm 199.4% | HEK293 Ca flux inactive | HEK293 Ca counter inactive | HEK293 Ca cntr2 66.9
CC(NS(=O)(=O)c1ccc([N+](=O)[O-])cc1)C(=O)NN (centres undefined)	none
Fc1ccc2[nH]c3c(NCc4ccccc4)ncnc3c2c1	MrgX1 agonist 38.3 | MrgX1 ag confirm 251.2% | HEK293 Ca flux inactive | HEK293 Ca counter inactive | HEK293 Ca cntr2 53.8
Cc1ccc(-c2nn(-c3ccccc3)cc2CSC(=N)N)cc1	MrgX1 agonist 43 | MrgX1 ag confirm 182.0% | HEK293 Ca flux inactive | HEK293 Ca counter inactive | HEK293 Ca cntr2 inactive
O=S(=O)(Nc1c(O)ccc2ccccc12)c1ccc(F)cc1	MrgX1 agonist 40.2 | MrgX1 ag confirm 81.0% | HEK293 Ca flux inactive | HEK293 Ca counter inactive | HEK293 Ca cntr2 inactive
CCC(C)NC(=O)c1cn(-c2cccc(C)n2)cn1 (centres undefined)	none
NC(=O)N1c2ccccc2CC(=O)c2ccccc21	MrgX1 agonist 46.9 | MrgX1 ag confirm 250.5% | HEK293 Ca flux inactive | HEK293 Ca counter inactive | HEK293 Ca cntr2 52.3
CC[C@@H](C(=O)[C@@H](C)[C@@H](O)[C@H](C)CCc1ccc(C)c(O)c1C(=O)O)[C@H]1O[C@](CC)([C@H]2CC[C@](O)(CC)[C@H](C)O2)C[C@@H]1C	MrgX1 agonist 147 | MrgX1 ag confirm 909.0% | HEK293 Ca flux inactive | HEK293 Ca counter inactive | HEK293 Ca cntr2 198
CCc1nc(N)nc(N)c1-c1ccc(Cl)cc1	MrgX1 agonist 28.4 | MrgX1 ag confirm inactive | HEK293 Ca flux inactive | HEK293 Ca counter inactive | HEK293 Ca cntr2 inactive
Cc1cc(Nc2cc(Cl)cc(Cl)c2)nc(N)n1	MrgX1 agonist 40 | MrgX1 ag confirm 242.7% | HEK293 Ca flux inactive | HEK293 Ca counter inactive | HEK293 Ca cntr2 inactive
Fc1ccc(C2c3[nH]c4ccccc4c3CCN2CCCn2cccn2)cc1 (centres undefined)	none
O=S(=O)(c1ccccc1)N1CCN(c2ncnc3scc(-c4ccccc4)c23)CC1	none
O=S(=O)(Nc1c(O)ccc2ccccc12)c1ccccc1	MrgX1 agonist 29 | MrgX1 ag confirm inactive | HEK293 Ca flux inactive | HEK293 Ca counter inactive | HEK293 Ca cntr2 inactive
CCc1ccc(/C=C2\SC(=S)N(CCCC(=O)Nc3ccccc3C(=O)O)C2=O)cc1	none
O=C(CN(c1ccc(F)cc1)S(=O)(=O)c1ccc2c(c1)OCCO2)Nc1cccnc1	MrgX1 agonist 39.5 | MrgX1 ag confirm inactive | HEK293 Ca flux inactive | HEK293 Ca counter inactive | HEK293 Ca cntr2 inactive
Cc1ccc(CC(=O)Nc2ccccc2N2CCOCC2)cc1C	MrgX1 agonist 35.4 (no result: RGS4 block, RGS4 act) | MrgX1 ag confirm 94.4% | HEK293 Ca flux inactive | HEK293 Ca counter inactive | HEK293 Ca cntr2 inactive
CCc1ccc(N2CC(C(=O)NNC(=O)c3ccc(F)cc3)CC2=O)cc1 (centres undefined)	none
CCOC(=O)c1nn(-c2ccc3c(c2)CCN3C(C)=O)cc1O	none
COc1ccc(/C(C)=N/Nc2ccc(C(=O)O)cc2)c(OC)c1	none
CC(NC(=O)CN(C)CC(=O)Nc1ccc(Cl)c(C(F)(F)F)c1)c1ccccc1 (centres undefined)	none
COc1ccc(CCN2CCCn3c2nc2c3c(=O)n(Cc3ccccc3F)c(=O)n2C)cc1OC	none
COc1ccc(-n2c(O)c(/C=N/NS(=O)(=O)c3cc(C)ccc3C)c3ccccc3c2=O)cc1OC	RGS4 act -7.65, MrgX1 agonist 130 | MrgX1 ag confirm 322.5% | HEK293 Ca flux 0.321 | HEK293 Ca counter inactive | HEK293 Ca cntr2 132
O=c1[nH]c(=O)n(Cc2ccccc2)c2c1C(C(F)(F)F)(C(F)(F)F)N=C(c1ccco1)N2	MrgX1 agonist 41.4 | MrgX1 ag confirm 223.1% | HEK293 Ca flux inactive | HEK293 Ca counter inactive | HEK293 Ca cntr2 58.1
